Columns and labels:
Assay type in all cases: functional
Mus musculus [1] = assay: In vivo euglycemic activity (administered by oral gavage) in C57/6J-ob/ob mice by normalization of blood glucose levels at a dose of 1 mg/kg.
Outline: (§1)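 Mice bled from retro-orbital sinus into tubes with 2% sodium heparin for baseline glucose, then dosed by oral gavage once daily for 4 days in 0.25% (w/v) methylcellulose in water, no pH adjustment (0.1 mL per 20 g). Bled 24 h after fourth dose. Samples centrifuged 2 min at 10000g. Plasma glucose measured by hexokinase UV method. Results scaled to vehicle (0%) and ciglitazone 50 mg/kg (100%).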

Mus musculus [2] = assay: In vivo euglycemic activity (administered by oral gavage) in C57/6J-ob/ob mice by normalization of blood glucose levels at a dose of 0.5 mg/kg.; outline: as §1
Mus musculus [3] = assay: In vivo euglycemic activity (administered by oral gavage) in C57/6J-ob/ob mice measured by normalization of blood glucose levels at a dose of 5 mg/kg.
Mus musculus [4] = assay: In vivo euglycemic activity (administered by oral gavage) in C57/6J-ob/ob mice by normalization of blood glucose levels at a dose of 10 mg/kg.; outline: as §1
Mus musculus [5] = assay: In vivo euglycemic activity of the compound (administered by oral gavage) in C57/6J-ob/ob mice is measured by normalization of blood glucose levels at a dose of 2.5(mg/kg); outline: as §1

SMILES | Normalization (Mus musculus [1]) | Normalization (Mus musculus [3]) | Normalization (Mus musculus [4]) | further results
Cc1oc(-c2ccccc2)nc1CC/C(=N\O)c1ccc(CC2SC(=O)NC2=O)cc1 (configuration not stated) | 99% | 100% | – | Normalization (Mus musculus [2]): 0%
Cc1oc(-c2ccc(C(F)(F)F)cc2)nc1CCC(=O)c1ccc(/C=C2\SC(=O)NC2=O)cc1 | 58% | – | – | Normalization (Mus musculus [2]): 28%
O=C1NC(=O)C(Cc2ccc(C(=O)/C=C/c3ccccc3C(F)(F)F)cc2)S1 (configuration not stated) | – | 39% | 57% | –
CCN(C(=O)Cc1nc(-c2ccccc2)oc1C)c1ccc(CC2SC(=O)NC2=O)cc1 (configuration not stated) | – | 25% | – | –
O=C1NC(=O)C(Cc2ccc(C(=O)/C=C/c3ccco3)cc2)S1 (configuration not stated) | – | – | 65% | –
CN(C)c1ccc(/C=C/C(=O)c2ccc(CC3SC(=O)NC3=O)cc2)cc1 (configuration not stated) | – | – | 17% | –
Cc1oc(-c2ccccc2)nc1CCS(=O)(=O)c1ccc(CC2SC(=O)NC2=O)cc1 (configuration not stated) | 11% | 69% | – | –
Cc1oc(-c2ccccc2)nc1CN(C)S(=O)(=O)c1ccc(CC2SC(=O)NC2=O)cc1 (configuration not stated) | – | 9% | – | –
Cc1oc(-c2ccc3ccccc3c2)nc1CCS(=O)(=O)c1ccc(CC2SC(=O)NC2=O)cc1 (configuration not stated) | – | 0% | – | Normalization (Mus musculus [5]): 0%
Cc1oc(-c2ccccc2)nc1CNS(=O)(=O)c1ccc(CC2SC(=O)NC2=O)cc1 (configuration not stated) | – | 0% | – | –
O=C1NC(=O)C(Cc2ccc(C(O)CCc3ccccn3)cc2)S1 (configuration not stated) | – | – | 13% | –
COc1ccc(-c2nc(CCC(=O)c3ccc(CC4SC(=O)NC4=O)cc3)c(C)o2)cc1 (configuration not stated) | 95% | – | – | Normalization (Mus musculus [2]): 43%
Cc1nc(-c2ccccc2)c(CCC(=O)c2ccc(CC3SC(=O)NC3=O)cc2)s1 (configuration not stated) | – | 61% | – | Normalization (Mus musculus [5]): 0%
Cc1oc(-c2ccco2)nc1CCC(=O)c1ccc(CC2SC(=O)NC2=O)cc1 (configuration not stated) | 61% | – | – | –
O=C1NC(=O)C(Cc2ccc(C(=O)CCCc3ccccc3)cc2)S1 (configuration not stated) | – | – | 26% | –
Cc1oc(-c2ccc3ccccc3c2)nc1CCC(=O)c1ccc(CC2SC(=O)NC2=O)cc1 (configuration not stated) | 39% | – | – | –
COc1ccccc1CCC(=O)c1ccc(CC2SC(=O)NC2=O)cc1 (configuration not stated) | – | – | 0% | –
Cc1ccc(-c2nc(CCC(=O)c3ccc(/C=C4\SC(=O)NC4=O)cc3)c(C)o2)o1 | 76% | – | – | Normalization (Mus musculus [2]): 1%
O=C1NC(=O)C(Cc2ccc(C(=O)/C=C/c3cccc(Cl)c3)cc2)S1 (configuration not stated) | – | – | 4% | –
Cc1ccccc1/C=C/C(=O)c1ccc(CC2SC(=O)NC2=O)cc1 (configuration not stated) | – | – | 21% | –
Cc1oc(-c2cccs2)nc1CCC(=O)c1ccc(/C=C2\SC(=O)NC2=O)cc1 | 100% | – | – | –
O=C1NC(=O)C(Cc2ccc(C(=O)/C=C/c3ccccc3Cl)cc2)S1 (configuration not stated) | – | 65% | 44% | –
O=C1NC(=O)C(Cc2ccc(C(=O)CCc3ccco3)cc2)S1 (configuration not stated) | – | – | 24% | –
Cc1oc(-c2ccc(Cl)cc2)nc1CCC(=O)c1ccc(CC2SC(=O)NC2=O)s1 (configuration not stated) | 51% | – | – | Normalization (Mus musculus [5]): 100%
Cc1ccc(-c2nc(CCC(=O)c3ccc(CC4SC(=O)NC4=O)s3)co2)cc1 (configuration not stated) | 10% | – | – | Normalization (Mus musculus [5]): 0%
Cc1oc(-c2ccco2)nc1CCC(=O)c1ccc(/C=C2\SC(=O)NC2=O)cc1 | 55% | – | – | –
O=C1NC(=O)C(Cc2ccc(C(=O)/C=C/c3nc4ccccc4s3)cc2)S1 (configuration not stated) | – | – | 0% | –
COc1ccc(CCC(=O)c2ccc(CC3SC(=O)NC3=O)cc2)cc1 (configuration not stated) | – | – | 50% | –
Cc1oc(-c2ccccc2)nc1CN(C)C(=O)c1ccc(CC2SC(=O)NC2=O)cc1 (configuration not stated) | – | 83% | – | Normalization (Mus musculus [5]): 0%

Source: ChEMBL document CHEMBL1126043, “Novel thiazolidine-2,4-diones as potent euglycemic agents” (1992)
